Test results reported in ChEMBL document CHEMBL3046353, “Synthesis and fungicidal activity of some 5-membered heterocyclic derivatives containing benzimidazoles” (1993).
Activity calls are given as the source filed them. The rule behind the calls is not given here.

Tests used:
Echinochloa crus-galli [1] = assay: Herbicidal activity against Echinochloa crus-galli (barnyard grass) under paddy conditions; type: functional, organism-based
Avena sativa [2] = assay: Herbicidal activity against Avena sativa under paddy conditions; type: functional, organism-based
Oryza sativa [3] = assay: Post-emergence herbicidal activity against Oryza sativa (rice); type: functional, organism-based
Schoenoplectus acutus [4] = assay: Herbicidal activity against Schoenoplectus acutus (hardstem bulrush) under paddy conditions; type: functional, organism-based
Avena sativa [5] = assay: Post-emergence herbicidal activity against Avena sativa; type: functional, organism-based
Sagittaria latifolia [6] = assay: Pre-emergence herbicidal activity against Sagittaria latifolia (broadleaf arrowhead); type: functional, organism-based
Tetranychus cinnabarinus = assay: Insecticidal activity against Tetranychus cinnabarinus (carmine spider mite); type: functional, organism-based
Helminthosporium = assay: Fungicidal activity against Helminthosporium oryzae at 500 ppm after 7 days by poisoned food technique; type: functional; conditions: 168 h, read-out: GI
Method in brief: (§1)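 Cultures kept on potato dextrose agar. Each compound, dissolved in acetone, was added to potato dextrose agar at a final 500 ppm (w/v) (poisoned food technique). A disc cut from the periphery of a seven-day-old culture was inoculated onto each set. Control sets held potato dextrose agar only. The read-out is percentage inhibition of fungal growth relative to control.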

Oryza sativa [7] = assay: Pre-emergence herbicidal activity against Oryza sativa (rice); type: functional, organism-based
Culex pipiens pallens = assay: Insecticidal activity against Culex pipiens pallens (mosquito) at 3 to 5 ppm; type: functional, organism-based
Echinochloa crus-galli [8] = assay: Pre-emergence herbicidal activity against Echinochloa crus-galli (barnyard grass); type: functional, organism-based
Schoenoplectus acutus [9] = assay: Pre-emergence herbicidal activity against Schoenoplectus acutus (hardstem bulrush); type: functional, organism-based
Rhizoctonia solani = assay: Fungicidal activity against Rhizoctonia solani at 500 ppm after 7 days by poisoned food technique; type: functional; conditions: 168 h, read-out: GI; method in brief: as §1
Abutilon theophrasti [10] = assay: Pre-emergence herbicidal activity against Abutilon theophrasti (velvetleaf); type: functional, organism-based
Avena sativa [11] = assay: Pre-emergence herbicidal activity against Avena sativa; type: functional, organism-based
Sagittaria latifolia [12] = assay: Herbicidal activity against Sagittaria latifolia (broadleaf arrowhead) under paddy conditions; type: functional, organism-based
Convolvulaceae [13] = assay: Pre-emergence herbicidal activity against Convolvulaceae (morning glory family); type: functional, organism-based
Abutilon theophrasti [14] = assay: Post-emergence herbicidal activity against Abutilon theophrasti (velvetleaf); type: functional, organism-based
Convolvulaceae [15] = assay: Herbicidal activity against Convolvulaceae (morning glory family) under paddy conditions; type: functional, organism-based
Sagittaria latifolia [16] = assay: Post-emergence herbicidal activity against Sagittaria latifolia (broadleaf arrowhead); type: functional, organism-based
Oryza sativa [17] = assay: Herbicidal activity against Oryza sativa (rice) under paddy conditions; type: functional, organism-based
Spodoptera litura = assay: Insecticidal activity against Spodoptera litura; type: functional, organism-based
Schoenoplectus acutus [18] = assay: Post-emergence herbicidal activity against Schoenoplectus acutus (hardstem bulrush); type: functional, organism-based
Musca domestica = assay: Insecticidal activity against Musca domestica (house fly); type: functional, organism-based
Echinochloa crus-galli [19] = assay: Post-emergence herbicidal activity against Echinochloa crus-galli (barnyard grass); type: functional, organism-based
Convolvulaceae [20] = assay: Post-emergence herbicidal activity against Convolvulaceae (morning glory family); type: functional, organism-based

For Nn1c(SCc2nc3ccccc3[nH]2)nnc1-c1ccc(Cl)cc1, the Activity (Echinochloa crus-galli [1]) was “inactive”, the Activity (Avena sativa [2]) was “inactive” and the Activity (Oryza sativa [3]) was “inactive”. The Activity (Schoenoplectus acutus [4]) was “inactive”, the Activity (Avena sativa [5]) was “inactive” and the Activity (Sagittaria latifolia [6]) was “inactive”. The Activity (Tetranychus cinnabarinus) was “inactive”, the inhibition of growth at 500 ppm (Helminthosporium) was 45.3% and the Activity (Oryza sativa [7]) was “inactive”. For the same compound, the Activity (Culex pipiens pallens) was “Active”, the Activity (Echinochloa crus-galli [8]) was “inactive” and the Activity (Schoenoplectus acutus [9]) was “inactive”. For the same compound, the inhibition of growth at 500 ppm (Rhizoctonia solani) was 20%, the Activity (Abutilon theophrasti [10]) was “inactive” and the Activity (Avena sativa [11]) was “inactive”. For the same compound, the Activity (Sagittaria latifolia [12]) was “inactive”, the Activity (Convolvulaceae [13]) was “inactive” and the Activity (Abutilon theophrasti [14]) was “inactive”. For the same compound, the Activity (Convolvulaceae [15]) was “inactive”, the Activity (Sagittaria latifolia [16]) was “inactive” and the Activity (Oryza sativa [17]) was “inactive”. For the same compound, the Activity (Spodoptera litura) was “inactive”, the Activity (Schoenoplectus acutus [18]) was “inactive” and the Activity (Musca domestica) was “inactive”. For the same compound, the Activity (Echinochloa crus-galli [19]) was “inactive” and the Activity (Convolvulaceae [20]) was “inactive”.
